Bioassay records: PubChem, The Scripps Research Institute Molecular Screening Center
Shown are actives, neighbours in structure and some others; about 3.4% of the full set was active somewhere.
CHRM1 antagonist: human M1 muscarinic receptor antagonists, primary screen, CHO-K1 cells, Fluo-8 calcium fluorescence, 1536-well. Muscarinic acetylcholine receptor M1 (Homo sapiens), P11229. CHO-K1 hM1, ACh EC80 antagonist. inhibition, % at 3 µM. 360,000 compounds, 1.3% hits. AID 588852, 2011;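 active means percent inhibition above its own plate's cutoff, namely the mean of that plate's compound wells plus 3 SD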;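 further: peak over basal fluorescence ratio during 140 s after agonist addition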
CHRM1 PAM: human M1 muscarinic receptor positive allosteric modulators, primary screen, CHO-K1 cells, Fluo-8 calcium fluorescence, 1536-well. AID 588819, 2011. 360,000 compounds, 0.088% hits. CHO-K1 hM1, ACh EC20; 0% = ACh EC20, 100% = maximal ACh. activation, % at 3 µM. Muscarinic acetylcholine receptor M1 (Homo sapiens), P11229; in the data active means activation above about 19%, passing the limit was not always enough
M1 ag: human M1 muscarinic receptor agonists, primary screen, Fluo-8 calcium fluorescence, CHO-K1 cells, HTS | 360,000 compounds, 0.33% hits | activation, % at 3 µM | Muscarinic acetylcholine receptor M1 (Homo sapiens), P11229 | AID 588814, 2011 | CHO-K1 hM1, agonist mode; 0% DMSO, 100% acetylcholine EC100;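 active means activation above the run's mean compound activation plus 3 SD, cut at about 16% in these data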;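 further: peak over basal fluorescence ratio within a 140 s kinetic read after compound addition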
TAAR1 antag: human TAAR1 antagonists, primary screen, Fluo-8 calcium fluorescence, CHO RD-HGA16 cells | Trace amine-associated receptor 1 (Homo sapiens), Q96RJ0 | antagonist | inhibition, % at 3 µM | 360,000 compounds, 1.5% hits;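 active means inhibition above a per-plate cutoff, the mean inhibition of test compounds on that plate plus 3 SD, cut at about 49% in these data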
Target sequence (Q96RJ0 whole entry, looked up): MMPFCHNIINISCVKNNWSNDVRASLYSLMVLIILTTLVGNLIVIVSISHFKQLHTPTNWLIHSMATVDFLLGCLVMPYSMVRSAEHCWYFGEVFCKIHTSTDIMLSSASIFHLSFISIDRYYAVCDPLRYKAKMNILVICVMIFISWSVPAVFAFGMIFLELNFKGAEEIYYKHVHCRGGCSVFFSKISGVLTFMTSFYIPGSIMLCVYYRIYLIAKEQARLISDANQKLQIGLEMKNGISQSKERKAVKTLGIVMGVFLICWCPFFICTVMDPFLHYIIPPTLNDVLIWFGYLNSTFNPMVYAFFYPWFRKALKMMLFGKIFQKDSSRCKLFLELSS
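Test system – hTAAR1-expressing CHO RD-HGA16 cells, Gα16-coupled · Also added – β-PEA at EC80 concentration, post-compound challenge · Compound – 3 µM, single point · Incubation – dye loading 75 min at 37 °C, then 30 min room temperature · Measured by – Fluo-8 intracellular calcium dye fluorescence, real-time kinetic reads · Benchmarks – vehicle and agonist controls · Replicates – singlicate, one well per test compound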
TAAR1 ag: human TAAR1 agonists, primary screen, Fluo-8 calcium fluorescence, CHO RD-HGA16 cells | Trace amine-associated receptor 1 (Homo sapiens), Q96RJ0 | vehicle wells 0%, saturating PEA agonist 100% | activation, % at 3 µM | 360,000 compounds, 0.99% hits | AID 624467, 2012;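 active means activation above the mean activation of all test compounds in the run plus 3 SD, cut at about 38% in these data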
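Repeats: no replicates (n 1) | Material: CHO-derived RD-HGA16 cells with stable Gα16 and human TAAR1 | Technique: Kinetic Fluo-8 calcium fluorescence | Schedule: 17-24 h seeding, 75 min 37 °C dye, 30 min RT | Evaluation: % activation from peak over basal fluorescence ratio, DMSO-to-PEA scaled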
Numbers stand for hits; n = inactive; x = no result shown.

SMILES	CHRM1 antagonist	CHRM1 PAM	M1 ag	TAAR1 antag	TAAR1 ag
COc1ccc(C(CNC(=O)Cc2c(F)cccc2Cl)N2CCCCC2)cc1 (stereo unspecified)	68	n	n	n	n
O=S(=O)(c1cccc(-c2csc(N/N=C/c3ccco3)n2)c1)N1CCOCC1	n	n	n	60	n
CC[C@H](C)[C@H]1CNC(=S)N1CC1CCN(CCCCc2ccccc2)CC1	71	n	n	n	n
Cc1cc(N)nc2nc(C(F)(F)F)nn12	n	n	n	n	n
C=C1[C@H](C)CN(S(=O)C(C)(C)C)[C@H]1CCO (stereo partly specified)	x	x	x	n	n
CC(C)N(C)C(=O)c1ccc(OC2CCN(CCc3ccccc3)CC2)cc1	n	n	n	n	n
O=C(Nc1ccc(S(=O)(=O)NCc2ccccc2)cc1)Nc1ccc2c(c1)OCO2	27	n	n	x	x
N/C(=N\OC(=O)COc1ccc2ccccc2c1)c1ccccn1	n	n	n	n	48
O=C(O)CC(CC(=O)Nc1ccc(-n2ccc(C(F)(F)F)n2)cc1)c1ccccc1 (stereo unspecified)	n	n	n	n	n
CCOC(=O)c1[nH]c2ccccc2c1CCCN1C(=O)c2ccccc2C1=O	89	n	n	n	n
O=C(c1cc(Cl)ccc1Cl)N1CCN(c2ccccn2)CC1	n	n	n	n	n
CCOC(=O)C1=C[C@@H](C2CCCC2)N(S(=O)(=O)c2ccc([N+](=O)[O-])cc2)[C@H]1c1ccccc1	44	n	n	n	n
CCC[C@@H](CN1CCC[C@H]1CN1C(N)=NC[C@@H]1Cc1ccccc1)N1C[C@@H]([C@H](C)CC)N(CCCC2CCCC2)C1=N	81.6	n	n	x	x
Cc1nc2c(OCc3ccc(C#N)cc3)cccn2c1N(C)C(=O)CCC1CCCC1	40	n	n	n	n
Cc1cccc(C)c1C(OCCN(C)C)C1CCCCC1 (stereo unspecified)	99.2	n	n	n	n
COc1ccc(CC(=O)Nc2nc(-c3ccc(OC)c(OC)c3)cs2)cc1OC	n	n	16.3	n	n
Cc1nn(-c2ccccc2)c2c1C(c1ccc([N+](=O)[O-])cc1)N1C(=N2)C(=O)Nc2ccccc21 (stereo unspecified)	n	n	n	51	n
O=C(/C=C/c1cccs1)NC(=S)NNC(=O)Cc1cccs1	n	n	n	n	67.5
O=C(Cc1ccccc1F)Nc1ccc(S(=O)(=O)Nc2ncccn2)cc1	n	n	n	n	n
C[C@H]1CN([C@@H](C)CO)C(=O)c2cccc(NC(=O)c3nc4ccccc4s3)c2O[C@H]1CN(C)C(=O)Nc1ccc(F)cc1	n	n	n	55.3	n
COc1ccc(CN2C(=O)c3ccccc3C2c2nnnn2-c2ccc3c(c2)OCCO3)cc1 (stereo unspecified)	x	x	x	n	n
CCN1CCN(CC(=O)Nc2ccc(S(=O)(=O)N3C(C)CCCC3C)cc2)CC1 (stereo unspecified)	24	n	n	n	n
Cc1cc(NC(=O)CS(=O)(=O)c2cn(Cc3cccc(F)c3)c3ccccc23)no1	n	n	17.0	n	n
O=C(Nc1ccccc1)Nc1ccc(-n2ccc(C(F)(F)F)n2)cc1	68	n	n	58	n
CC1CCCN(C(=O)COC(=O)c2cc(-c3cccs3)nn2-c2ccccc2)C1 (stereo unspecified)	46	n	n	n	n
SMILES	CHRM1 antagonist	CHRM1 PAM	M1 ag	TAAR1 antag	TAAR1 ag
CC1(C)CC(NC(=O)N2c3ccccc3Sc3ccccc32)CC(C)(C)N1	49.6	n	n	n	n
O=C(c1cc(-c2cccc(Cl)c2)on1)N1CCc2ccccc2C1	n	n	n	n	n
CCOc1ccccc1OCC(=O)OCC(=O)c1c(N)n(CC(C)C)c(=O)n(C)c1=O	28	n	n	n	n
O=C(NCCc1ccccc1)c1cc(-c2ccc3c(c2)OCO3)on1	n	n	n	n	38
Cc1cc(C)n(C(C)CC(=O)N2CCc3ccccc32)n1 (stereo unspecified)	32.6	n	n	n	n
CCc1ccc(OCC(=O)Nc2nnc(-c3ccco3)s2)cc1	n	n	n	n	39
COc1ccc(CCNC(=O)c2cccc([N+](=O)[O-])c2)cc1OC	n	n	n	n	n
CCN(CC)CC#CCOC(=O)C(O)(c1ccccc1)C1CCCCC1 (stereo unspecified)	x	x	x	n	n
COc1ccc(C(O)c2nc(-c3ccncc3)cs2)cc1 (stereo unspecified)	n	n	n	n	n
CC(C)C(C)NC(=O)Cn1cnc2c(oc3ccccc32)c1=O (stereo unspecified)	n	n	n	n	n
O=C(Nc1ccccc1)N1CCN(c2nc(-c3ccccc3)ns2)CC1	32	n	n	n	n
Fc1ccc(CNC(=S)NCc2ccccc2)cc1	n	n	n	n	n
CC1(C)CC(NC(=O)c2ccccc2C(=O)NC2CC(C)(C)NC(C)(C)C2)CC(C)(C)N1	n	n	n	n	n
CN(C)C(=O)N1CCN(C(=O)[C@H](CCc2ccccc2)NC(=O)[C@H]2O[C@@H](n3cnc4c(N)ncnc43)[C@H](O)[C@@H]2O)CC1	x	x	x	n	n
CCC1CCCCN1CCCNC(=O)CCCOc1cc(=O)n(C)c2ccccc12 (stereo unspecified)	49	n	n	n	n
COc1ccc2c(c1)[C@@]1(OCCC=C[C@H]1C)C(=O)N2CC1CC1	x	x	x	n	n
N#CCOC(=O)[C@H](Cc1ccccc1)N1C(=O)c2ccccc2C1=O	n	n	n	n	n
C[C@H]1[C@@H]2C[C@@]3(O[C@H](c4ccc(C(F)(F)F)cc4)N=C3C[C@@H]1c1ccccc1)N(Cc1ccncc1)C2=O	x	x	x	n	n
CCCCNC(=S)Nc1cccc(S(=O)(=O)NC2=NCCC2)c1	n	n	n	n	n
CCC(=O)Nc1cccc(NC(=O)CSc2nnnn2Cc2ccccc2)c1	n	n	n	n	n
C=CCN1[C@@H](C)[C@@H](c2ccccc2)Oc2c(Cl)cccc2S1(=O)=O	x	x	x	n	n
CCC(Oc1ccc2c(=O)c(-c3ccccc3OC)coc2c1)C(=O)OCc1ccccc1 (stereo unspecified)	n	n	n	54.9	n
COc1ccc(OC)c(N=c2ssnc2Cl)c1	n	n	n	n	n
C[C@H](CO)N1C[C@H](C)[C@@H](CN(C)CC2CC2)Oc2c(NC(=O)C3CC3)cccc2C1=O	n	n	n	n	n
Cc1cc(N2CCN(C(=O)OC(C)(C)C)C[C@@H]2C)ccc1N1CCS(=O)(=O)CC1	x	x	x	n	n
COC(=O)C1=C(C)NC(C)=C(C(=O)OC)C1c1ccccc1OCc1c(C)no[n+]1[O-]	n	22	n	n	n
Clc1ccc(C(c2ccccc2)N2CCNCC2)cc1 (stereo unspecified)	n	n	n	n	n
CCCCC#Cc1ccccc1COC[B-](F)(F)F	x	x	x	n	n
Nc1nc(N)c2cc(Sc3cccc(C(F)(F)F)c3)ccc2n1	n	n	n	n	n
COc1ccc(S(=O)(=O)CCC(=O)N2CCN(c3ccc([N+](=O)[O-])cc3)CC2)cc1	48	n	n	n	n
